Laboratory results taken from ChEMBL document CHEMBL4725347, “Discovery of a Monoiodo Aza-BODIPY Near-Infrared Photosensitizer: in vitro and in vivo Evaluation for Photodynamic Therapy” (J Med Chem, 2020).
The source made the active and inactive calls. No cut-off for these calls is given here.

Experiments:
[1] = Photostability of the compound in isopropanol assessed as compound degradation irradiated with 90 mW/cm2 light; assay type: physicochemical
HeLa [2] = assay: Induction of apoptosis in human HeLa cells assessed as early apoptotic cells at 40 nM preincubated for 3 hrs followed by 54 J/cm2 light irradiation and measured after 24 hrs by Annexin-V-FITC/propidium iodide staining based flow cytometry (reference value: 0.54%); assay type: functional
Procedure, shortened: (§1)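 HeLa cells in six-well plates were exposed to compound for 3 h, irradiated (λ > 590 nm), and incubated 24 h at 37 °C. Cells were then harvested, washed with PBS, and stained with annexin V-FITC/PI for 20 min at room temperature before immediate flow cytometry. Untreated, unirradiated cells served as control.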

HeLa [3] = assay: Antitumor activity against human HeLa cells xenografted in Balb/c nu/nu mouse assessed as tumor growth inhibition at 2 mg/kg, iv pretreated for 15 mins followed by 54 J/cm2 light irradiation for 10 mins and measured after 24 days; assay type: functional, organism-based
Procedure, shortened: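 Female Balb/c nu/nu mice with subcutaneous HeLa tumors (5×10^6 cells) reaching 80–100 mm³ on day 7 were randomized, n = 5 per group. Mice received 2 mg/kg by tail vein, or saline for controls. After 15 min the tumor was irradiated once with 54 J/cm² (75 W halogen lamp, >590 nm filter, 90 mW/cm², 10 min), unanaesthetized. Calipers every other day; V = 0.5×L×W²; body weight tracked.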

[4] = Drug uptake in Balb/c nu/nu mouse xenografted with human HeLa cells at 2 mg/kg, iv measured up to 3 hrs by fluorescence imaging analysis; assay type: ADME, organism-based; details: in vivo
Procedure, shortened: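 Female Balb/c nu/nu mice bore subcutaneous HeLa tumors (5×10^6 cells, right back) and received 2 mg/kg via tail vein. Living mice were imaged under isoflurane at time points (ex 680/em 720 nm, 1 s exposure). At set times mice were euthanized and heart, liver, spleen, lungs, kidneys and tumor imaged ex vivo; ROI quantified, mean ± SD, n = 3.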

[5] = Induction of singlet oxygen generation in isopropanol assessed as relative rate of DPBF degradation to MB at 1 uM irradiated with 90 mW/cm2 halogen light; assay type: functional
Procedure, shortened: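 Singlet oxygen generation measured with 1,3-diphenylisobenzofuran (DPBF) as scavenger. The decrease in DPBF absorbance at 411 nm was monitored over time during light irradiation, and the photodegradation rate was calculated.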

HeLa [6] = assay: Induction of apoptosis in human HeLa cells assessed as late apoptotic cells at 200 nM preincubated for 3 hrs followed by 27 J/cm2 light irradiation and measured after 24 hrs by Annexin-V-FITC/propidium iodide staining based flow cytometry (reference value: 5.92%); assay type: functional; procedure, shortened: as §1
HeLa [7] = assay: Induction of apoptosis in human HeLa cells assessed as necrotic cells at 200 nM preincubated for 3 hrs followed by 54 J/cm2 light irradiation and measured after 24 hrs by Annexin-V-FITC/propidium iodide staining based flow cytometry (reference value: 2.8%); assay type: functional; procedure, shortened: as §1
[8] = Absorption property of the compound in acetonitrile assessed as absorption coefficient by UV-visible spectrophotometric method; assay type: physicochemical
Procedure, shortened: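 Electronic absorption spectra recorded by UV-visible spectrophotometry at room temperature. Solvents were chloroform, isopropanol, acetonitrile, DMF, and PBS buffer containing 1% Cremophor EL/1,2-propanediol (10:3, v:v). Chloroform data were referenced to the non-halogenated parent dye.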

Stabilty [1]: Stable
Drug uptake [4]: Active
Activity [8]: 59300 M⁻¹ cm⁻¹
Compound: COc1ccc(C2=[N+]3C(=Nc4c(-c5ccccc5)cc(-c5ccc(OC)cc5)n4[B-]3(F)F)C(c3ccccc3)=C2I)cc1
Activity (HeLa [2]): 10.68%
TGI (HeLa [3]): Active
fold change (FC) [5]: 7.3
Activity (HeLa [6]): 14.98%
Activity (HeLa [7]): 2.22%
